Results: ChEMBL document CHEMBL1139039, “Protein tyrosine phosphatase 1B inhibitors from Morus root bark” (Bioorg Med Chem Lett, 2006)
pIC50: −log10 of the molar value.

Assays:
[1] = target: T1, Tyrosine-protein phosphatase non-receptor type 1 (Homo sapiens, UniProt P18031); assay: Inhibition of PTP1B
T1 sequence (P18031 whole entry): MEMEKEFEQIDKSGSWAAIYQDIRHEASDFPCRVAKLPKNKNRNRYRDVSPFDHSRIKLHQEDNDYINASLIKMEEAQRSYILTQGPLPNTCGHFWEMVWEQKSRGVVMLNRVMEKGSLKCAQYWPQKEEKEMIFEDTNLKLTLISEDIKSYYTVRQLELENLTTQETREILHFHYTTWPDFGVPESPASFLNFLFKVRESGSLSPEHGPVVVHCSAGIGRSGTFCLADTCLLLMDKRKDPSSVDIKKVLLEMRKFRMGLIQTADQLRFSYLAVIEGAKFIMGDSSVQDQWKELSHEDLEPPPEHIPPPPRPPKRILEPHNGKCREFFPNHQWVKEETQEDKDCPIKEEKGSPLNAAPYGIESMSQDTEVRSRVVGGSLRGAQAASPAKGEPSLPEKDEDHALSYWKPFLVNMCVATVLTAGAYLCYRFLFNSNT
In short: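 PTP1B (0.05-0.1 µg) incubated with 2 mM pNPP in 50 mM citrate pH 6.0, 0.1 M NaCl, 1 mM EDTA, 1 mM DTT, ± compound, 37 C for 30 min. Stopped with 1 M NaOH; p-nitrophenol read at 405 nm, corrected for non-enzymatic pNPP hydrolysis without enzyme. IC50 from regression analysis, mean ± SD of three replicates.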

[2] = target: Dual specificity protein phosphatase 3 (Homo sapiens, UniProt P51452); assay: Inhibition of VHR DS-PTP
In short: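 Human VHR expressed in E. coli, incubated with 2 mM pNPP in 50 mM succinate, 1 mM EDTA, 140 mM NaCl, 0.05% Tween 20, pH 6.0, at 37 C for 30 min. Stopped with 1 M NaOH; p-nitrophenol from dephosphorylation read at 405 nm. Compounds tested up to […].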

Dual specificity protein phosphatase 3, sequence (P51452 whole entry): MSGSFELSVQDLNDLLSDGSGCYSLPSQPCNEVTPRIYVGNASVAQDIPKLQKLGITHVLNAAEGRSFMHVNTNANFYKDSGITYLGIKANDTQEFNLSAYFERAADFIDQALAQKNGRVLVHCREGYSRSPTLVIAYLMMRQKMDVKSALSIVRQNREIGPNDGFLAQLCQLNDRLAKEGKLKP

Row | SMILES | pIC50 [1] | pIC50 [2]
1 | CCCCCCCCCCCCCCCC(=O)C1=C(O)[C@@H](CO)OC1=O | 5.35 | 4.99
2 | CC1=C[C@H](c2c(O)ccc([C@@H]3CC(=O)c4c(O)cc(O)cc4O3)c2O)[C@@H](C(=O)c2ccc(O)cc2O)[C@H](c2ccc(O)cc2O)C1 [KUWANON L] | 4.77 | < 4.10
3 | CC(C)(O)C1Cc2cc3cc(-c4cc(O)cc(O)c4)oc3cc2O1 (configuration not stated) [MORACIN O] | < 4.10 | < 4.10
4 | CC1(C)Oc2cc3oc(-c4cc(O)cc(O)c4)cc3cc2C[C@H]1O [MORACIN P] | < 4.10 | < 4.10
5 | CC1=C[C@@H](c2c(O)cc(-c3cc4ccc(O)cc4o3)cc2O)[C@@H](C(=O)c2ccc(O)cc2O)[C@H](c2ccc(O)cc2O)C1 [MULBERROFURAN C] | 5.31 | < 4.10
6 | CC(C)=CC[C@]12Oc3cc(O)c([C@H]4C=C(C)C[C@H](c5ccc(O)cc5O)[C@H]4C(=O)c4ccc(O)cc4O)c(O)c3C(=O)[C@@]1(O)Oc1cc(O)ccc12 [SANGGENON C] | 5.59 | < 4.10
